Source: PubChem
Sampled rows, rich in hits. Any-hit rate of the full collection: about 6.7%.
T cruzi inh: inhibitors of intracellular T. cruzi growth, primary screen, luminescence, NIH3T3 host cells | T. cruzi beta-gal in NIH3T3, 90 h | 300,000 tested, 1.4% active | AID 1885, 2009 | inhibition, % (test concentration not listed);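 active = mean inhibition across valid replicates above about 55%, limit read from the data; inconclusive = mean below that limit but half or more replicates reach it; inactive = mean below it, under half of replicates reach it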;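 note: signal also drops with host cell toxicity which is not excluded here; 0% = plate median of DMSO wells and 100% = zero luminescence signal; higher percent means less beta-gal luminescence so fewer parasites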
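Read-out: Parasite load inhibition, % | Test system: Mouse NIH/3T3 fibroblasts infected with β-gal-expressing T. cruzi Tulahuen C4 | Amount: 5,000 cells/well | Medium: DMEM, 2% fetal bovine serum | Signal: GalScreen β-gal luminescence, detergent lysis, 60 min | Timing: 3 h attach, ≥90 h co-culture | Also added: Tulahuen C4 trypomastigotes, 5000/well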
PREPL inhibitor: PREPL enzyme inhibitors, primary screen, biochemical, fluorescence polarization; inhibition, % at 5.96 µM; recombinant PREPL, fluorescence polarization activity-based probe; Prolyl endopeptidase-like (Homo sapiens), Q4J6C6; 320,000 tested, 0.68% active; in the data active = inhibition above about 43%;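 note: 0% = enzyme with DMSO and 100% = wells lacking enzyme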
Target sequence (Q4J6C6 whole entry, looked up): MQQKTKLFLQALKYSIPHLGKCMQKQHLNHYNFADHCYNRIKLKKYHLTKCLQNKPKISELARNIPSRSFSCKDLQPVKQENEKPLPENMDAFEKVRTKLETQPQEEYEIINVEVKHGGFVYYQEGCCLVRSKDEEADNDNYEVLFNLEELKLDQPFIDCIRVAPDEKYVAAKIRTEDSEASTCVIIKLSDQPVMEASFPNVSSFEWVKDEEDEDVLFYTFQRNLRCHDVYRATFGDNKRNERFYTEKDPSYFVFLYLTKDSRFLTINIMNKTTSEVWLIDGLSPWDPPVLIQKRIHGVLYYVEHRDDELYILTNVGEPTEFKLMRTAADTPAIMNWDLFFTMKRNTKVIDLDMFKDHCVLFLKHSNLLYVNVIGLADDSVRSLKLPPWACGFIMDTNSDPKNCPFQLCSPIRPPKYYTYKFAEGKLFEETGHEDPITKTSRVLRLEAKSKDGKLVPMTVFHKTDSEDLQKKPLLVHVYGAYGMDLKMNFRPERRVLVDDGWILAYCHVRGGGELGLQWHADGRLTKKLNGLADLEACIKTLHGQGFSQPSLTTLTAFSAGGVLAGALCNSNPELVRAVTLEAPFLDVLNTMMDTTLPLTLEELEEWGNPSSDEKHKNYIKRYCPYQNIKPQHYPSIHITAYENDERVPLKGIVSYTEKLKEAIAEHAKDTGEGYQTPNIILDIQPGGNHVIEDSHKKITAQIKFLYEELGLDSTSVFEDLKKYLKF
GRIN3A LBD mod: binders of NR3A ligand-binding domain, primary screen, biophysical, differential scanning fluorimetry, uHTS; Glutamate receptor ionotropic, NMDA 3A (GRIN3A) ligand-binding domain; NR3A LBD differential scanning fluorimetry, Tm shift; 0% = protein alone, 100% = glycine-bound protein; Tm shift relative to glycine control, % at 25 µM; 340,000 tested, 2.5% active;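 active = melting temperature shift of at least 10% of the positive control shift, at one fixed dose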
Beta apoptosis: inhibitors of cytokine-induced beta cell apoptosis, primary screen, luminescence; INS-1E cytokine-induced death, ATP luminescence, 48 h; percent of positive-control rescue, neutral wells zero; protection from apoptosis, % (no concentration beside the values); 300,000 tested, 0.8% active; AID 435005, 2010;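 active = Every replicate reaches about 75%, or at least half do and their mean reaches it too, limit read from the data; inconclusive = At least half of replicates reach the limit but their mean does not; inactive = Under half of replicates reach the limit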;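 note: 0% = cytokine-treated negative control wells and 100% = positive control rescue; higher means more ATP so stronger rescue from cytokine killing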
CHOP inhibitor: inhibitors of CHOP promoter induction, primary screen, cell-based, unfolded protein response, luciferase reporter; inhibition, % at 10 µM; CHO-K1 CHOP-promoter luciferase, tunicamycin-induced, 15-18 h; 220,000 tested, 3.8% active;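 active = compounds that reduced the stress-induced luciferase reporter signal by more than about 70% of percent inhibition, limit read from the data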;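 note: 0% = tunicamycin plus vehicle and 100% = wells without tunicamycin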
CSC inhib: cancer stem cell viability inhibitors, primary screen, luminescence. cancer stem cell-like cells viability. inhibition, % at 7.5 µM. 300,000 tested, 1.1% active. AID 2717, 2010; in the data active = inhibition above about 75%; inconclusive = no clear call, values can overlap the other calls; tested in HMLE shEcad cells
CHOP inh conf: retest of CHOP induction inhibitors, confirmation, cell-based; shares compounds with CHOP inhibitor; CHO-CHOP promoter luciferase reporter, tunicamycin-induced, luminescence; inhibition, % at 10 µM; 2,100 tested, 45% active; AID 504437, 2011;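 active = mean of three repeat readings of reporter signal inhibition above a set limit, cut at about 70% in these data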;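 note: 0% = tunicamycin plus vehicle and 100% = wells lacking tunicamycin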
The depositor's hits bear a star; ? = inconclusive; . = no result given.

SMILES	T cruzi inh	PREPL inhibitor	GRIN3A LBD mod	Beta apoptosis	CHOP inhibitor	CSC inhib	CHOP inh conf
CC(C)C[C@H](NC(=O)OC(C)(C)C)c1nnc(SCC(=O)Nc2ccc(Br)cc2)o1	3.3	24.8	-0.6	-7.3	99.7*	-8.7	132.3*
CC(C)(C)C(=O)CSc1nc(N)cc(=O)[nH]1	4.4	-9.0	1.7	2.0	6.8	-2.5	.
COc1ccccc1OCCCC(=O)Nc1ccc(N2CCOCC2)cc1	3.1	8.3	0.2	0.4	-8.0	.	.
CCN(C(=O)CSc1nnc(-c2ccc(OC)cc2)n1C(C)C)C1CCS(=O)(=O)C1 (centres undefined)	.	14.0	1.8	-6.7	.	.	.
Cn1c(Cc2cccs2)nnc1SCC(=O)Nc1ccc(C(N)=O)cc1	-6.5	0.3	0.5	-8.6	.	-15.7	.
CC(C)NC(=O)N(C)C[C@H]1Oc2c(NC(=O)Nc3ccc(C(F)(F)F)cc3)cccc2C(=O)N([C@H](C)CO)C[C@@H]1C	.	16.5	0.6	8.2	.	5.8	.
Cc1ccc(SCCC(=O)N/N=C/c2ccccc2O)cc1	16.9	-14.7	-32.0	42.5	46.9	22.1	.
CCN(c1ccc(NC(=O)COC(=O)CCc2cc(OC)c(OC)c(OC)c2)cc1)C(C)C	0.9	.	-1.8	.	-23.3	.	.
CCN(CC(O)Cn1c2ccccc2c2ccccc21)S(=O)(=O)c1ccc(C)cc1 (centres undefined)	53.7	5.1	2.6	-0.9	98.6*	32.2	34.8
O=C(Nc1ccccc1N1CCN(C(=O)c2ccccc2)CC1)c1cc2ccccc2o1	.	-0.5	1.4	43.3	97.6*	-2.4	25.7
COc1ccccc1-c1cc(C(F)(F)F)nc(N2CCCC2)n1	9.0	-2.9	1.2	7.8	28.2	3.4	.
OC[C@H]1O[C@@H](n2cnc3c(Nc4ccccc4)ncnc32)C(O)[C@H]1O (some centres undefined)	.	.	.	.	3.2	.	.
O=C(Cn1c2ccc(F)cc2c2nc3n(c(=O)c21)CCS3)Nc1ccc(Cl)cc1F	19.1	2.2	-2.4	15.3	96.4*	-6.5	19.3
CCOCCCN(C(=O)c1snc(C(N)=O)c1N)C(C(=O)NC1CCCC1)c1ccc(OC)cc1 (centres undefined)	-5.9	4.8	-5.8	3.6	.	.	.
N=c1c(S(=O)(=O)c2ccccc2)cc2c(=O)n3ccccc3nc2n1C1CCCCC1	.	.	0.1	.	.	.	.
Cc1ccccc1N1C(=O)c2sc3nc4c(c(=O)n3c2C1=O)CCC4	-34.1	1.1	-0.3	5.5	106.3*	-21.6	-14.1
O=C(NCc1ccco1)/C(=C/c1cccc(C(F)(F)F)c1)c1nc2ccccc2[nH]1	14.5	1.0	-4.6	.	96.2*	.	34.5
CC(C)c1nnc(NC(=O)c2c(O)c3cccc4c3n(c2=O)CCC4)s1	-1.3	7.1	-0.8	21.6	103.8*	24.3	109.3*
FC(F)C(F)(F)C(F)(F)C(F)(F)c1cc(-c2ccccc2)n[nH]1	12.1	-2.0	-6.8	0.9	106.1*	43.2	110.6*
Cc1nc(NCCCN2CCOCC2)c2cnn(-c3ccccc3)c2n1	.	.	2.0	.	.	.	.
O=C(COC(=O)c1cc2ccccc2o1)NCc1ccco1	.	1.9	0.4	.	.	.	.
O=C(NCCc1ccc(F)cc1)c1ccncc1	0.0	-5.2	0.1	.	.	-14.0	.
Cc1nn(Cc2c(Cl)cccc2Cl)c(C)c1NC(=O)c1cn(-c2ccccc2)nc1-c1ccccc1	42.1	-0.9	0.3	106.4*	109.3*	165.4*	106.1*
Cc1cc(Nc2ccccc2)nc(-c2ccccc2O)n1	-5.3	14.6	10.7*	6.5	96.3*	80.3*	100.1*
CC(C)=C(C#N)c1nc2ccccc2s1	-12.7	-6.0	0.1	-5.6	2.0	-4.0	.
SMILES	T cruzi inh	PREPL inhibitor	GRIN3A LBD mod	Beta apoptosis	CHOP inhibitor	CSC inhib	CHOP inh conf
O=C(CCn1ccnc1)Nc1cc(Cl)ccc1O	-1.3	-0.5	0.2	-4.4	.	-13.9	.
Cc1ccsc1C(=O)NNC(=O)c1ccncc1	.	.	-1.7	.	.	.	.
Cc1ccc(-c2[nH]ncc2/C=N/n2c(COc3ccccc3C)nc3ccccc3c2=O)cc1	20.3	-19.6	-8.7	93.1*	100.1*	-7.9	4.5
Cc1ccc(C)c(OCC(=O)Nc2nonc2NC(=O)COc2cc(C)ccc2C)c1	-24.4	-24.4	-3.6	-3.3	100.9*	18.9	64.4
CC1CC(C)CN(C(=O)CSc2ncnc3sccc23)C1 (centres undefined)	.	-3.3	-1.3	-3.0	.	-4.5	.
Clc1ccc2c(N/N=C/c3cccc(Br)c3)ccnc2c1	51.1	21.4	15.3*	80.6*	105.2*	80.2*	32.2
O/N=C/c1cc(Cl)ccc1OCc1ccccc1Cl	9.3	-77.4	-20.2	3.0	107.2*	?	29.7
COc1ccccc1-c1cc(C(F)(F)F)nc(S(=O)(=O)CCCC(=O)Nc2cccnc2Cl)n1	.	.	-1.6	.	107.6*	.	120.6*
O=S(=O)(Nc1ccc(-n2cccc2)cc1)c1ccc(Cl)cc1Cl	1.5	-53.4	13.5*	3.6	102.1*	38.4	15.4
CC1CCN(S(=O)(=O)c2ccc3c(c2)C(=NO)c2cc(S(=O)(=O)N4CCC(C)CC4)ccc2-3)CC1	.	17.0	-9.1	103.9*	108.1*	113.1*	138.5*
Cc1cccc(-c2n[nH]c([N+](=O)[O-])n2)c1	2.3	4.4	-1.2	-0.7	2.9	15.5	.
CN(C)S(=O)(=O)c1ccc(C(=O)Nc2nnc(SCc3cccc4ccccc34)s2)cc1	-12.2	5.5	26.1*	.	103.2*	14.6	10.8
COc1ccccc1OCc1nnc(SCC(=O)N2CCCCC2)o1	5.9	.	-1.2	.	.	.	.
COc1ccc(CNc2oc(-c3cccc4ccccc34)nc2C#N)cc1	12.8	14.0	8.8	-2.0	96.6*	.	97.6*
Cc1nc(NCc2ccc3c(c2)OCO3)c2nnn(Cc3ccccc3)c2n1	11.3	3.5	1.3	36.4	101.1*	-1.6	65.5
O=C(Oc1ccc(O)cc1)C12CC3CC(CC(C3)C1)C2	-16.1	20.1	-1.4	-6.2	105.8*	21.5	115.9*
COc1ccc(NC(=O)CN2CCCC(C)C2)c([N+](=O)[O-])c1 (centres undefined)	4.5	3.6	3.1	-1.2	101.1*	-1.8	40.4
O=C(CN1c2ccccc2Sc2ccccc21)NNC(=O)Nc1ccc(Cl)cc1	9.4	4.3	38.9*	.	100.4*	.	26.6
